Data: ChEMBL document CHEMBL4732158, “Bicyclic Ligand-Biased Agonists of S1P: Exploring Side Chain Modifications to Modulate the PK, PD, and Safety Profiles” (J Med Chem, 2021)
One block for each compound: values may come before it.

Experiments:
[1] = Cardiotoxicity in human iPSC derived cardiomyocytes assessed as change in heart rate at 1 nM measured over 2 hrs by multi-electrode array relative to control; type: toxicity, cell-based; conditions: stem cell-derived cardiomyocyte, 0.001 µM
How it was run: (§1)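 Phosphate metabolite of each compound prepared and tested on cultured human induced pluripotent stem cell-derived cardiomyocytes at 1 and 10 nM; beat rate change averaged over three or more replicates per concentration unless noted (some n = 2).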

[2] = Drug concentration in Lewis rat blood assessed as concentration of parent compound at 2 mg/kg, po measured at 24 hrs by LC-MS/MS analysis; type: ADME, organism-based; conditions: in vivo, read-out: Ct
How it was run: (§2)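 Lewis rats (n = 2−4) dosed orally at 0.5, 1, 2 or 5 mg/kg; blood parent and phosphate metabolite concentrations and lymphocyte counts taken 4 and 24 h post-dose; phosphate-to-parent ratio from 24 h levels; significance versus vehicle by ANOVA with Dunnett's test.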

[3] = Pulmonary toxicity in Lewis rat assessed as fold elevation of BAL protein content at 10 mg/kg, po by chemistry analyzer based analysis relative to control; type: organism-based; conditions: in vivo, 2 mg/kg, in the assay text read “2 mg/kg” for “10 mg/kg”
How it was run: (§3)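 Lewis rats dosed orally; bronchoalveolar lavage protein measured at study end, expressed as fold over vehicle control.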

[4] = Reduction in circulating lymphocytes count in Lewis rat at 2 mg/kg, po measured at 24 hrs by hematology analyzer based analysis; type: Functional, organism-based; design: scale not given: the % may be the effect or the level left; conditions: in vivo
How it was run: (§4)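 Lewis rats (n = 2−4) dosed orally; whole-blood lymphocyte counts taken 4 h and 24 h after dosing and reduction expressed versus vehicle-treated rats. Significance by ANOVA with Dunnett's test (p < 0.05 vs vehicle). Blood levels of parent and phosphate metabolite measured at the same time points in this PK/PD screen.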

[5] = Cardiotoxicity in human iPSC derived cardiomyocytes assessed as change in heart rate at 10 nM measured over 2 hrs by multi-electrode array relative to control; type: toxicity, cell-based; conditions: stem cell-derived cardiomyocyte, 0.01 µM; how it was run: as §1
Rattus norvegicus [6] = experiment: Reduction in circulating lymphocytes count in Lewis rat at 2 mg/kg, po measured at 4 hrs by hematology analyzer based analysis; type: functional; design: scale not given: the % may be the effect or the level left; conditions: 2 mg/kg, 4 h; how it was run: as §4
[7] = Ratio of drug metabolism in Lewis rat blood assessed as phosphate ester metabolite to parent drug at 2 mg/kg, po measured at 24 hrs by LC-MS/MS analysis; type: ADME, organism-based; conditions: in vivo; how it was run: as §2
[8] = Half life in Lewis rat at 2 mg/kg, po measured at 4 to 72 hrs; type: ADME, organism-based; conditions: Lewis, in vivo, time 4-72 hrs
How it was run: (§5)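 Half-life estimated from oral-dosing blood PK profiles in Lewis rats sampled at four time points: 4, 24, 48 and 72 h.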

[9] = Drug concentration in Lewis rat blood assessed as concentration of parent compound at 2 mg/kg, po measured at 4 hrs by LC-MS/MS analysis; type: ADME, organism-based; conditions: in vivo, 2 mg/kg, 4 h, 2 mg/kg, 4 h, read-out: Ct; how it was run: as §2
[10] = Reduction in circulating lymphocytes count in Lewis rat at 0.3 mg/kg, po measured at 24 hrs by hematology analyzer based analysis; type: ADME, organism-based; design: scale not given: the % may be the effect or the level left; conditions: in vivo
Rattus norvegicus [11] = experiment: Reduction in circulating lymphocytes count in Lewis rat at 0.3 mg/kg, po measured at 4 hrs by hematology analyzer based analysis; type: functional; design: scale not given: the % may be the effect or the level left
[12] = Reduction in circulating lymphocytes count in Lewis rat at 0.5 mg/kg, po measured at 24 hrs by hematology analyzer based analysis; type: ADME, organism-based; design: scale not given: the % may be the effect or the level left; conditions: in vivo; how it was run: as §2
[13] = Drug metabolism in Lewis rat blood assessed as parent compound concentration at 0.5 mg/kg, po measured at 4 hrs by LC-MS/MS analysis; type: ADME, organism-based; conditions: in vivo, 0.5 mg/kg, 4 h, BLD = below limit of detection; how it was run: as §2
[14] = Drug metabolism in Lewis rat blood assessed as parent compound concentration at 0.5 mg/kg, po measured at 24 hrs by LC-MS/MS analysis; type: ADME, organism-based; conditions: in vivo, 0.5 mg/kg, 24 h, BLD = below limit of detection; how it was run: as §2
[15] = Reduction in circulating lymphocytes count in Lewis rat at 0.5 mg/kg, po measured at 4 hrs by hematology analyzer based analysis; type: ADME, organism-based; design: scale not given: the % may be the effect or the level left; conditions: in vivo; how it was run: as §2
[16] = Drug metabolism in Lewis rat blood assessed as phosphate ester metabolite to parent ratio at 1 mg/kg, po measured at 24 hrs by LC-MS/MS analysis; conditions: in vivo
Rattus norvegicus [17] = experiment: Reduction in circulating lymphocytes count in Lewis rat at 1 mg/kg, po measured at 4 hrs by hematology analyzer based analysis; type: functional; design: scale not given: the % may be the effect or the level left; how it was run: as §2
[18] = Half life in Lewis rat at 1 mg/kg, po measured at 4 to 72 hrs; type: ADME, organism-based; conditions: in vivo, time 4-72 hrs; how it was run: as §5
[19] = AUC ratio in orally dosed cynomolgus monkey blood assessed as phosphate metabolite to parent compound; type: ADME, organism-based, Macaca fascicularis; conditions: in vivo, po
How it was run: (§6)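 Phosphate-to-parent ratio computed as blood AUC ratio after oral dosing in rats, dogs and monkeys.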

[20] = Drug metabolism in Lewis rat blood assessed as concentration of parent compound at 1 mg/kg, po measured at 24 hrs by LC-MS/MS analysis; type: ADME, organism-based; conditions: Lewis, blood, read-out: Ct; how it was run: as §2
[21] = AUC ratio in orally dosed Beagle dog blood assessed as phosphate metabolite to parent compound; type: ADME, organism-based, Canis lupus familiaris; conditions: in vivo, po; how it was run: as §6
[22] = Drug concentration in Lewis rat blood assessed as concentration of parent compound at 1 mg/kg, po measured at 4 hrs by LC-MS/MS analysis; type: ADME, organism-based; conditions: Lewis, blood, read-out: Ct; how it was run: as §2
[23] = AUC ratio in orally dosed human blood assessed as phosphate metabolite to parent compound; type: ADME, organism-based; conditions: po
[24] = Pulmonary toxicity in Lewis rat assessed as fold elevation of BAL protein content at 1 mg/kg, po by chemistry analyzer based analysis relative to control; type: organism-based; conditions: in vivo; how it was run: as §3
[25] = Reduction in circulating lymphocytes count in Lewis rat at 1 mg/kg, po measured at 24 hrs by hematology analyzer based analysis; type: organism-based; design: scale not given: the % may be the effect or the level left; conditions: in vivo; how it was run: as §2
[26] = AUC ratio in orally dosed Sprague-Dawley rat blood assessed as phosphate metabolite to parent compound; type: ADME, organism-based; conditions: in vivo, po; how it was run: as §6
[27] = Ratio of drug metabolism in Lewis rat blood assessed as phosphate ester metabolite to parent drug at 5 mg/kg, po measured at 24 hrs by LC-MS/MS analysis; type: ADME, organism-based; conditions: in vivo; how it was run: as §2
[28] = Drug concentration in Lewis rat blood assessed as concentration of parent compound at 5 mg/kg, po measured at 24 hrs by LC-MS/MS analysis; type: ADME, organism-based; how it was run: as §2
[29] = Reduction in circulating lymphocytes count in Lewis rat at 5 mg/kg, po measured at 24 hrs by hematology analyzer based analysis; type: ADME, organism-based; design: scale not given: the % may be the effect or the level left; conditions: in vivo; how it was run: as §4
[30] = Drug concentration in Lewis rat blood assessed as concentration of parent compound at 5 mg/kg, po measured at 4 hrs by LC-MS/MS analysis; type: ADME, organism-based; conditions: read-out: Ct; how it was run: as §2
[31] = Pulmonary toxicity in Lewis rat assessed as fold elevation of BAL protein content at 5 mg/kg, po by chemistry analyzer based analysis relative to control; type: organism-based; conditions: in vivo; how it was run: as §3
Rattus norvegicus [32] = experiment: Reduction in circulating lymphocytes count in Lewis rat at 5 mg/kg, po measured at 4 hrs by hematology analyzer based analysis; type: functional; design: scale not given: the % may be the effect or the level left; how it was run: as §4
[33] = target: T1, Sphingosine 1-phosphate receptor 1 (Homo sapiens, UniProt P21453); experiment: Agonist activity at recombinant human S1P1 expressed in CHO cell membranes assessed as stimulation of [35S]-GTPgammaS binding measured after 45 mins by liquid scintillation counting method; type: functional, Cell membrane
[34] = target: T1, Sphingosine 1-phosphate receptor 1; experiment: Displacement of [33P]-SIP from human recombinant S1P1 expressed in CHO cell membranes measured after 45 mins by TopCount scintillation counting method; design: species or system Cell membrane
[35] = target: Sphingosine 1-phosphate receptor 3 (Homo sapiens, UniProt Q99500); experiment: Agonist activity at recombinant human S1P3 expressed in CHO cell membranes assessed as stimulation of [35S]-GTPgammaS binding measured after 45 mins by liquid scintillation counting method; type: functional, Membrane
[36] = target: T1, Sphingosine 1-phosphate receptor 1; experiment: Agonist activity at human recombinant S1P1 expressed in CHO cells assessed as stimulation of ERK phosphorylation incubated for 7 mins by microplate reader analysis; type: cell-based
[37] = target: T1, Sphingosine 1-phosphate receptor 1; experiment: Agonist activity at human recombinant C-terminal GFP-fused S1P1 expressed in CHO cells assessed as induction of receptor internalization incubated for 50 mins by fluorescence based confocal laser scanning microscopic analysis; type: cell-based

T1 sequence (P21453 whole entry): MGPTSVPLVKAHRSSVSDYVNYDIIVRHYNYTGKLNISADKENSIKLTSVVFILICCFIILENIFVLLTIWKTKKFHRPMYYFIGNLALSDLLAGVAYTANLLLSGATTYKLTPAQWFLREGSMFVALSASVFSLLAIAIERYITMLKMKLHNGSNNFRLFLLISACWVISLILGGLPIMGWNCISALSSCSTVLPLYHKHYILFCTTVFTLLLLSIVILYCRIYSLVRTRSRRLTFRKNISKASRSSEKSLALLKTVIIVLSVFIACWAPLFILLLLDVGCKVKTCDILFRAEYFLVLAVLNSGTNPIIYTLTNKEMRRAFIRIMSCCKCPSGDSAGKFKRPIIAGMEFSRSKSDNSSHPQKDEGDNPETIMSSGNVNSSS
Sphingosine 1-phosphate receptor 3, sequence (Q99500 whole entry): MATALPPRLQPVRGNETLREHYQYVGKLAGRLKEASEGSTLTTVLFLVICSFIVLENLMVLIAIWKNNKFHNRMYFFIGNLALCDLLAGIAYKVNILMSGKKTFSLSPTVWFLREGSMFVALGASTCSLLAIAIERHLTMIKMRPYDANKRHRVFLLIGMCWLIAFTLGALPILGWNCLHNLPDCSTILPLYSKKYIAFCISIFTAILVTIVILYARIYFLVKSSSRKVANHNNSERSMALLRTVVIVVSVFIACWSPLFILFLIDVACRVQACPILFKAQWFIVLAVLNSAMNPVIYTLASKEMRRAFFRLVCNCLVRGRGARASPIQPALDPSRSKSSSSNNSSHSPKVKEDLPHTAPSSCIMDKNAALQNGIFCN

concentration [2]: 78 nM
Activity [4]: 78%
Ratio [7]: 0.77
half-life [8]: 16 h
concentration [9]: 271 nM
Structure (SMILES): COCCCCC1CCc2cc([C@H]3CC[C@](N)(CO)C3)ccc2C1 (stereo in doubt; 13b)
Activity [1]: -15%
fold change (FC) [3]: 2.1
Activity [5]: -29%
Activity (Rattus norvegicus [6]): 65%

Activity [10]: 22%
Structure (SMILES): C/C=C\CCC[C@@H]1CCc2cc([C@H]3CC[C@](N)(CO)C3)ccc2C1
Activity (Rattus norvegicus [11]): 0%

Activity [12]: 56%
Ct [13]: Bld
Ct [14]: Bld
Activity [15]: 0%
Structure (SMILES): CCCCCSC[C@H]1CCc2cc([C@H]3CC[C@](N)(CO)C3)ccc2C1
Activity [1]: -29%
Activity [5]: -41%

Ratio [16]: 1.2
half-life [18]: > 100 h
Ratio AUC [19]: 0.3
concentration at 24 h [20]: 51 nM
Ratio AUC [21]: 2.4
concentration at 4 h [22]: 36 nM
Ratio AUC [23]: 0.1
Activity [25]: 76%
Ratio AUC [26]: 2.5
Structure (SMILES): CCCCCC[C@@H]1CCc2cc([C@H]3CC[C@](N)(CO)C3)ccc2C1 [BMS-986104]
Activity [1]: -2%
Activity (Rattus norvegicus [17]): 23%
Activity [5]: -33%
fold change (FC) [24]: 1.1

Ratio [27]: 2.3
concentration at 24 h ([28]; Lewis, blood, read-out: Ct): 10 nM
Activity [29]: 75%
concentration at 4 h [30]: 109 nM
Structure (SMILES): CCCC[S+]([O-])C[C@@H]1CCc2cc([C@H]3CC[C@](N)(CO)C3)ccc2C1 (stereo not given in full)
fold change (FC) [31]: 1.5
Activity (Rattus norvegicus [32]): 0%

Ct ([28]; in vivo, 5 mg/kg, 24 h, BLD = below limit of detection): Bld
Activity [29]: 16%
concentration at 4 h [30]: 44 nM
Structure (SMILES): CCCCS(=O)(=O)C[C@@H]1CCc2cc([C@H]3CC[C@](N)(CO)C3)ccc2C1
fold change (FC) [31]: 0.8
Activity (Rattus norvegicus [32]): 13%

Ratio AUC [19]: 5.9
Ratio AUC [21]: 3.7
Ratio AUC [23]: 0.42
Ratio AUC [26]: 5.6
Structure (SMILES): CCCCCCCCc1ccc(CCC(N)(CO)CO)cc1 [FINGOLIMOD]

EC50 [33]: 2.1 nM
IC50 [34]: 0.016 nM
EC50 [35]: > 1000 nM
EC50 [36]: 2.7 nM
EC50 [37]: 4.9 nM
Structure (SMILES): COCCCCC[C@@H]1CCc2cc([C@H]3CC[C@](N)(COP(=O)(O)O)C3)ccc2C1

EC50 [33]: 2.1 nM
IC50 [34]: 0.04 nM
EC50 [35]: > 1000 nM
EC50 [36]: 5.2 nM
EC50 [37]: 0.4 nM
Structure (SMILES): CCOCCC[C@H]1CCc2cc([C@H]3CC[C@](N)(COP(=O)(O)O)C3)ccc2C1
